Here are results for 13 compounds from paper PMC11750580 (Toxicology Reports, 2024).

For orientation: EC50 means the concentration needed to bring the measured effect to its halfway point. A low value points to higher potency in that assay.

One data set has as its system CYP1A genes. Conditions: HepaRG cells; cited from earlier work.
A further data set is described as follows: MTT cytotoxicity, Caco-2. The class given is cell-based. The note with it: human, Caco-2 cells.
The nature of the next data set: MTT cytotoxicity, HepG2. The class given is cell-based. The note with it: human, HepG2 cells.
The next data set in a line: MTT cytotoxicity, HepaRG. Type of data set: cell-based, human. The note with it: human, HepaRG cells (differentiated).
A short description of the next data set: MTT cytotoxicity, MRC-5. The class given is cell-based. The note with it: human, MRC-5 cells.
The nature of another data set: MTT cytotoxicity, MSC. The note with it: human, adipose-derived mesenchymal stem cells (MSC). The class given is cell-based, human.
The nature of another data set: MTT cytotoxicity, T47D. The class given is cell-based. Conditions: human, T47D cells.
The test system of data set [1] is Caco-2 cells. As to the kind of experiment: Cell proliferation and migration. Type of data set: cell-based, human. Conditions: for proliferation speed compared to control (100 %): Caco-2, 1 µM, 24 h; for effect on cell proliferation rate vs media control: Caco-2, 10 µM, p < 0.05; for effect on growth and proliferation vs media control: Caco-2, any tested concentration (0.1, 1, 10 µM). The gist of the method:
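Cells were seeded at 100,000 cells/mL in 48-well plates and grown to 90–100 % confluence. Each monolayer was scratched with a pipette tip. Medium was then replaced with exposure medium containing 0.1, 1 or 10 µM test compound; cytochalasin D (1 mM) was the positive control. Wells were imaged by automated phase-contrast microscopy every 30 min for 24 h. Read-outs were cell-free area (mm2) and proliferation rate relative to media control (n = 8–16; one-way ANOVA, Dunnett's).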

Data set [2] concerns the target T1, human aryl hydrocarbon receptor (AhR) (Homo sapiens, UniProt P35869).
T1 sequence (P35869 11-848): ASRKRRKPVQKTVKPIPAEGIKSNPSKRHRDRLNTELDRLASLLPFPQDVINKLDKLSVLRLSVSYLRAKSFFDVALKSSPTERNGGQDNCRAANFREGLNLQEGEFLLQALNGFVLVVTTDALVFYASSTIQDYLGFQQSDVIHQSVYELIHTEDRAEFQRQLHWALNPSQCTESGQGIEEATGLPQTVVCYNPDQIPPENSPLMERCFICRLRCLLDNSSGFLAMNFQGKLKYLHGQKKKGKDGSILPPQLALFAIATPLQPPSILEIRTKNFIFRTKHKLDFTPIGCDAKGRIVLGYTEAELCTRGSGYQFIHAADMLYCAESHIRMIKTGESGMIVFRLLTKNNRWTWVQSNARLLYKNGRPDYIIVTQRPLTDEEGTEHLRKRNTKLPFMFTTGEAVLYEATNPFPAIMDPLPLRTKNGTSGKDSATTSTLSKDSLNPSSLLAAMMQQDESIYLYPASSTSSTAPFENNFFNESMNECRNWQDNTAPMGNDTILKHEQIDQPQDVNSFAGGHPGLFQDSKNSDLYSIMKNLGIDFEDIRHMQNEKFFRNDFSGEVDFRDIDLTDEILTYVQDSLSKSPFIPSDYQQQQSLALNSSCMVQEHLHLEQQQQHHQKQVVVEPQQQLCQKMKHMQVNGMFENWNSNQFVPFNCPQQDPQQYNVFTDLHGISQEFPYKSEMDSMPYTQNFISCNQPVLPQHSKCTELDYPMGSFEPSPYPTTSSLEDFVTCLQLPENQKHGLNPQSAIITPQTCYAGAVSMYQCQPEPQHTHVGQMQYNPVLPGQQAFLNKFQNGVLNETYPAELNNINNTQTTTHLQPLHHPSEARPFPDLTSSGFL
The note with it: HepG2-AhR Lucia cells.

The test system of a further data set is goats. The note with it: oral, 0.16 g/kg body weight, within 4–24 h; cited from earlier work.
The target of data set [3] is T1, human aryl hydrocarbon receptor (AhR). As to the kind of experiment: cell-based.
The subject of data set [4] is Caco-2 cells. Conditions: cited from earlier work.
Data set [5] concerns adipose-derived mesenchymal stem cells (MSC). Put plainly: MTT cytotoxicity, MSC. The class given is cell-based, human. Conditions: MSC, 24 h exposure, MTT, average ± SD.
A further data set has as its system MRC-5 cells. Conditions: MRC-5, 30 µg/mL, exposure duration not specified; ref Yap et al. 52; cited from earlier work.
A further data set deals with MCF-7 cells. The note with it: MCF-7, 100 µM; cited from earlier work.
In another data set the test system is V79 379 A cells. The note with it: 0.1 mM, 2-hour exposure; cited from earlier work.
The test system of data set [6] is Caco-2 cells. Conditions: Caco-2, 500–1000 µM, 72-hour exposure; ref Tomii et al. 31; cited from earlier work.
In the next data set the test system is HepaRG cells. Put plainly: MTT cytotoxicity, HepaRG. The class given is cell-based, human. The note with it: HepaRG, 24 h exposure, MTT, average ± SD.
A short description of data set [7]: Indole derivatives quantification in cell media. The class given is physicochemical. The note with it: after 24 h of incubation. The gist of the method: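 Test compounds in cell media were measured by reversed-phase HPLC with fluorescence detection on a C18 column (2.2 µm, 150 × 2.1 mm) at 30 °C. A binary gradient ran from 50 mM KH2PO4 (pH 3.3) to that buffer/acetonitrile 700:300. Excitation was 270 nm and emission 350 nm. Compounds were identified by co-chromatography with authentic standards and quantified by peak area.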

The test system of data set [8] is V79–4 Chinese hamster fibroblasts. Conditions: V79–4, 300 µM; cited from earlier work.

Structures are written as SMILES. A value given as a limit tells only on which side of the number the result lay.

Turning to `Cn1ccc2ccccc21` [1-MI], the “induction of CYP1A genes, % of the level of TCDD” value in the data set on CYP1A genes is reported as “about 50%”.

For `Cc1c[nH]c2ccccc12` [3-MI, 3-methylindole], the EC50 at 24 h was above 100 µM in “MTT cytotoxicity, Caco-2”; above 100 µM in “MTT cytotoxicity, HepG2”; 66.4 ± 21.8 µM in “MTT cytotoxicity, HepaRG”; 21.9 ± 8.06 µM in “MTT cytotoxicity, MRC-5”; 0.33 ± 0.1 µM in the data set “MTT cytotoxicity, MSC”; above 100 µM in “MTT cytotoxicity, T47D”. For the same compound, in the data set with Caco-2 cells [1] (Caco-2, 0.1 µM), the “effect on cell proliferation vs media control” value is recorded as “significant decrease in proliferation”. For the same compound, the “proliferation speed compared to control (100 %)” value in the data set on Caco-2 cells [1] stood at 68.2 ± 7.4%. Also, in the data set on Caco-2 cells [1], the “effect on cell proliferation rate vs media control” value is given as “significant reduction in cell proliferation rates”. In addition, the AhR agonist character result in data set [2] is given as “partial agonists”. Besides, the “induction of CYP1A genes, % of the level of TCDD” value in the data set with CYP1A genes is recorded as “about 50%”. Moreover, the pulmonary toxicity findings entry with goats was “severe pulmonary edema, denuded bronchioles, and necrotic alveolar cells”. This compound displayed an EC50 in [3] of 1.4 µM.

`Cc1cccc2[nH]ccc12` [4-MI]: the “induction of CYP1A gene expression” value in the data set with CYP1A genes was “comparable to TCDD”.

Turning to `Cc1ccc2cc[nH]c2c1` [6-MI], the “induction of CYP1A gene expression” value in the data set on CYP1A genes was “comparable to TCDD”.

Turning to `O=c1cc(-c2ccccc2)oc2ccc3ccccc3c12` [BNF, β-naphthoflavone, reference compound], in [2], the AhR agonist character result is on record as “partial agonists”.

As for `c1ccc2c(c1)cc1ccc3cccc4ccc2c1c34` [BaP, benzo[a]pyrene, reference compound], in [2], the AhR agonist character entry is “partial agonists”.

On to `O=Cc1c[nH]c2ccccc12` [I3A, indole-3-aldehyde], for which the EC50 at 24 h in the data set “MTT cytotoxicity, Caco-2” was above 100 µM; in the data set “MTT cytotoxicity, HepG2” it was above 100 µM; in “MTT cytotoxicity, HepaRG”, 1.98 ± 0.73 µM; in the data set “MTT cytotoxicity, MRC-5”, 49.8 ± 14.5 µM; in the data set “MTT cytotoxicity, MSC”, 1.87 ± 0.83 µM; in “MTT cytotoxicity, T47D”, above 100 µM. Moreover, in the data set on Caco-2 cells [1], the “proliferation speed compared to control (100 %)” value worked out at 71.3 ± 5.1%. In addition, the “effect on cell proliferation rate vs media control” value in the data set with Caco-2 cells [1] is given as “significant reduction in cell proliferation rates”. The AhR agonist character result in data set [2] is “strong agonists”. Further, the “reduction in cell viability” value in the data set on Caco-2 cells [4] (Caco-2, 160 µM, ref Liu et al. 30) is listed as 89.6%. This compound gave an EC50 in data set [3] of 0.04 µM.

Take `O=C(O)c1c[nH]c2ccccc12` [I3CA, indole-3-carboxylic acid]: the EC50 at 24 h in “MTT cytotoxicity, Caco-2” is above 100 µM; in “MTT cytotoxicity, HepG2”, above 100 µM; in the data set “MTT cytotoxicity, HepaRG”, 53 ± 12.1 µM; in the data set “MTT cytotoxicity, MRC-5”, 0.52 ± 0.08 µM; in the data set “MTT cytotoxicity, MSC”, 0.64 ± 0.31 µM; in “MTT cytotoxicity, T47D”, above 100 µM. For the same compound, the “effect on cell proliferation rate vs media control” value in the data set with Caco-2 cells [1] is recorded as “significant reduction in cell proliferation rates”. The AhR agonist character result in data set [2] was “strong agonists”. Also, the EC50 in data set [3] stood at 0.88 µM.

With `O=C(O)Cc1c[nH]c2ccccc12` [IAA, indole-3-acetic acid], the concentration for a half-maximal effect (EC50) at 24 h in the data set “MTT cytotoxicity, Caco-2” was 0.52 ± 0.12 µM; in the data set “MTT cytotoxicity, HepG2”, above 100 µM; in “MTT cytotoxicity, HepaRG”, 2.21 ± 0.32 µM; in “MTT cytotoxicity, MRC-5”, 2.55 ± 1.95 µM; in “MTT cytotoxicity, MSC”, above 100 µM; in the data set “MTT cytotoxicity, T47D” it was 1.68 ± 0.46 µM. The “Cytotoxic evaluation (EC50)” value in [5] is “did not show toxicity”. Besides, the “effect on growth and proliferation vs media control” value with Caco-2 cells [1] is “no significant differences”. Further, the cytotoxic effects result in the data set with MRC-5 cells is given as “no cytotoxic effects”. The cytotoxicity entry with MCF-7 cells was “did not show cytotoxicity”. The cytotoxic response entry in the data set with V79 379 A cells is “did not show a cytotoxic response”. Also, the “effect on cell count and cytotoxicity (LDH assay)” value in the data set with Caco-2 cells [6] was “reduced Caco-2 cell count without causing cytotoxicity”.

Regarding `O=C(O)CCc1c[nH]c2ccccc12` [IPA, indole-3-propionic acid], the EC50 at 24 h was above 100 µM in the data set “MTT cytotoxicity, Caco-2”; above 100 µM in the data set “MTT cytotoxicity, HepG2”; above 100 µM in the data set “MTT cytotoxicity, HepaRG”; 0.91 ± 0.1 µM in “MTT cytotoxicity, MRC-5”; 0.4 ± 0.14 µM in “MTT cytotoxicity, MSC”; 2.02 ± 0.13 µM in the data set “MTT cytotoxicity, T47D”. For the same compound, the “Cytotoxic evaluation (EC50)” value in the data set with HepaRG cells is recorded as “no sensitivity”. The “effect on growth and proliferation vs media control” value with Caco-2 cells [1] was “no significant differences”. Besides, in data set [2], the AhR agonist character entry is listed as “strong agonists”. In [3], this compound came in with an EC50 of 0.11 µM.

Regarding `c1ccc2[nH]ccc2c1` [Indole, indole], the EC50 at 24 h in the data set “MTT cytotoxicity, Caco-2” is above 100 µM; in the data set “MTT cytotoxicity, HepG2”, above 100 µM; in the data set “MTT cytotoxicity, HepaRG”, above 100 µM; in the data set “MTT cytotoxicity, MRC-5”, above 100 µM; in “MTT cytotoxicity, MSC”, above 100 µM; in the data set “MTT cytotoxicity, T47D”, above 100 µM. Besides, in the data set on Caco-2 cells [1], the “effect on cell proliferation rate vs media control” value is on record as “significant reduction in cell proliferation rates”. The “recovery rate in cell media (actual vs nominal concentration)” value in data set [7] is listed as “exceeding 100%”. In data set [2], the AhR agonist character result is “weak AhR ligand”. Besides, the “concentration inducing toxic effects” value in the data set with Caco-2 cells [4] (Caco-2) was 5000 µM. For the same compound, a half-maximal response in [3] (EC50) required 32.1 µM.

In [3], `Clc1cc2c(cc1Cl)Oc1cc(Cl)c(Cl)cc1O2` [TCDD, 2,3,7,8-tetrachlorodibenzo-p-dioxin, reference compound] gave an EC50 of 0.0003 to 0.0023 µM.

As to `O=Cc1ccc2cc[nH]c2c1` [indole-6-carboxaldehyde], in data set [8], the toxicity result is “no toxicity”.
